# hIAP activ: human IAP activators, primary screen, biochemical, luminescence, uHTS; hit rate 0.16% among 330,000; AID 2524, 2010; purified human IAP, CDP-Star luminescence, 30 min; hits give high values; 1 = vehicle-only enzyme, 0 = enzyme-free background; activation factor at 10 µM;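 active = activation factor of the enzyme at least 2-fold when tested at 20 µM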
# Target sequence (P09923 whole entry, looked up): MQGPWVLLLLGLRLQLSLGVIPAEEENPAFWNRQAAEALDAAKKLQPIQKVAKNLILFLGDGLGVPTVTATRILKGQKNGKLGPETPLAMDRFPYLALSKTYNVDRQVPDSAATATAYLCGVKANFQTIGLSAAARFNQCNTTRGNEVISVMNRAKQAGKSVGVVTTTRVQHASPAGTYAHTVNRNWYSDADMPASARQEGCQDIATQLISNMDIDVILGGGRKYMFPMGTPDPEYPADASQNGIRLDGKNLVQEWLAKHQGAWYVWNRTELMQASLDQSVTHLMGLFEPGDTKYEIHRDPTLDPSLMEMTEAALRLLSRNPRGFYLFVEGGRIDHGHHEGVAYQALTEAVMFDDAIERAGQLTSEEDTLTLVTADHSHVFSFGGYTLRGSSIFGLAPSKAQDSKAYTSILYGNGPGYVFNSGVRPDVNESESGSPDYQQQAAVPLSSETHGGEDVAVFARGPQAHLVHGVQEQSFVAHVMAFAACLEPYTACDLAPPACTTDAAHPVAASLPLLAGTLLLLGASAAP
# bIAP act: bovine intestinal alkaline phosphatase activators, primary screen, biochemical, bovine IAP, CDP-star luminescence; AID 1016, 2008; purified bovine IAP, 30 min; hits give high values; fold of DMSO-control signal, blank-subtracted; activation factor at 20 µM; hit rate 0.17% among 200,000; alkaline phosphatase, intestinal [Bos taurus];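 active = activation factor of 2 or more at 20 µM, a signal rise over negative controls twice the positive control's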
# mIAP activ: activators of mouse IAP, primary screen, biochemical, luminescence, uHTS; intestinal alkaline phosphatase [Mus musculus]; muIAP, CDP-Star luminescence, 30 min; hits give high values; 1 = vehicle-only enzyme signal, 0 = enzyme-free wells; activation factor at 10 µM; hit rate 0.24% among 330,000; AID 2805, 2010;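 active = activation factor of at least 2 at 20 µM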
#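 Assay system: mouse IAP enzyme / Compound: DMSO-dissolved test compounds / Timing: 30 min, room temperature / Measured by: luminescence from enzymatic CDP-Star hydrolysis / Control set: DMSO-only wells, enzyme-free buffer wells as negative control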
# mIAP inh: inhibitors of mouse IAP, primary screen, biochemical, luminescence, uHTS | inhibition, % at 10 µM | hit rate 0.2% among 330,000 | intestinal alkaline phosphatase [Mus musculus] | purified mouse IAP, CDP-Star luminescence, 30 min;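 active = inhibition of at least 40% at 10 µM in the primary screen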
# hIAP inh: human IAP inhibitors, primary screen, biochemical, luminescence, uHTS; purified IAP, CDP-Star luminescence, 30 min; Intestinal-type alkaline phosphatase (Homo sapiens), P09923; AID 2544, 2010; inhibition, % at 10 µM; hit rate 0.12% among 330,000;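 active = inhibition reaching a set limit with compound at 10 µM in the primary screen, cut at about 35% in these data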
# bIAP inhibitor: bovine intestinal alkaline phosphatase inhibitors, primary screen, selectivity assay for TNAP inhibitor project, biochemical, bovine IAP, CDP-star luminescence | 190,000 tested, under 10 active | AID 1019, 2008 | inhibition, % at 20 µM | alkaline phosphatase, intestinal [Bos taurus] | purified bovine IAP, 30 min;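 active = over 50% inhibition of intestinal alkaline phosphatase at 20 µM in the single-dose screen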
#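 Assay system: bovine IAP enzyme; medium: DEA buffer 100 mM, pH 9.8, with MgCl2 1.0 mM, ZnCl2 0.02 mM; doses: 20 µM single dose; incubation: enzyme reaction for 30 min at room temperature; detection: CDP-star luminescence signal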
# hIAP act confirm: human IAP activators, confirmation, biochemical, luminescence, single concentration, uHTS hits; purified IAP, CDP-Star luminescence, 30 min; hits give low values; hit rate 10% among 880; activation (%Activity, negative = activation), % at 8.3 µM; shares compounds with hIAP activ; AID 434926, 2010;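 active = at least twofold enzyme activation in any of six single-dose repeats, which the averaged readout prints as negative percent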
# Numbers stand for hits; . = inactive; / = no result shown; ! = not active in a repeat. In the library only some 0.79% were active in any assay of this set; here they are far more common.
SMILES,hIAP activ,bIAP act,mIAP activ,mIAP inh,hIAP inh,bIAP inhibitor,hIAP act confirm
NNC(=S)NCc1ccco1,.,/,.,.,.,/,/
Cc1nc2c3cnn(-c4ccccc4)c3ncn2n1,.,.,.,.,72.8,.,.
Cc1ccc(SC(C)C(=O)Nc2ncn[nH]2)cc1 (configuration not stated),2.4,.,.,.,.,.,.
COc1ccc(-c2ccc(OC)cc2C(=O)O)cc1,.,.,.,.,35.9,.,.
O=C(Nc1ccccc1)c1ccc(S(=O)(=O)Nc2cccc(O)c2)cc1,.,/,.,.,40.0,/,.
O=C(N/N=C/c1cccc(O)c1)c1cc(-c2ccccc2)nc2ccccc12,.,/,.,.,.,/,/
CC(=O)c1ccccc1NC(=O)c1cc(S(=O)(=O)N2CCOCC2)ccc1N1CCCC1,.,/,.,.,.,/,/
COc1ccc(CCNC(=O)c2cc(-c3ccc(C)cc3O)n[nH]2)cc1OC,2.1,.,.,.,.,.,.
Nc1ccc(S(=O)(=O)N2CCc3ccccc32)cc1,.,/,.,.,38,/,.
CN(c1cccc(NC(=O)CN(c2ccc(C34CC5CC(CC(C5)C3)C4)cc2)S(C)(=O)=O)c1)S(C)(=O)=O,.,.,.,.,.,.,/
O=C(NNC(=O)c1cc2ccccc2cc1O)Nc1ccc(Br)cc1,.,/,.,.,.,/,/
Cc1nn2c(=O)c3c4c(sc3nc2n1-c1ccccc1)COC(C)(C)C4,.,/,.,.,.,/,/
CN1C(=O)C(=O)/C(=C(/O)c2ccc(Br)cc2)C1c1ccc(Cl)cc1 (configuration not stated),.,/,.,.,41,/,.
COc1ccc(-c2cn(Cc3ccc(C(N)=O)cc3)c(-c3ccncc3)n2)cc1,.,/,.,.,.,/,/
CC(=O)c1cccc(NC(=O)NC2CCCc3ccccc32)c1 (configuration not stated),.,.,.,.,.,.,/
CN1C(=O)C(=O)/C(=C(/O)c2ccccc2)C1c1ccc(Br)cc1 (configuration not stated),.,/,.,.,.,/,/
COc1ccc(CNC(=O)c2cc(-c3cc(C)ccc3O)n[nH]2)cc1,2.38,/,.,.,.,/,.
Cc1ccc(C2CC2C(=O)NNC(=S)Nc2ccc(Cl)cc2)cc1 (configuration not stated),2.4,.,.,.,.,.,.
O=C(CSCc1ccc(Cl)cc1)N/N=C/c1ccc(Cl)cc1Cl,.,.,.,.,.,.,/
O=C1/C(=C\c2ccc(O)cc2)SC(=S)N1Cc1ccccc1,.,/,.,.,37.0,/,.
O=C(NNc1nc2c(F)cccc2s1)c1cc(=O)c2ccccc2o1,2.74,.,.,.,.,.,.
O=C(Cc1ccccc1)NNC(=S)Nc1ccc(Cl)cc1,2.1,.,.,.,.,.,.
N#CC1=C(S)N(c2ccccc2)C(c2ccc(-c3ccc(Cl)c(Cl)c3)o2)NC1=O (configuration not stated),.,/,.,.,.,/,/
C/C=C(\C)C(=O)NCCN1C2=NC[C@@H](Cc3ccccc3)N2C[C@@H]1Cc1ccc(OC)cc1,.,/,.,.,.,/,/
COc1ccc(NC(=O)/C(C#N)=C\c2ccc(N3CCOCC3)o2)cc1,.,.,.,.,39,.,.
SMILES,hIAP activ,bIAP act,mIAP activ,mIAP inh,hIAP inh,bIAP inhibitor,hIAP act confirm
Cn1nc(C(=O)NNC(=O)CCOc2ccc(C(C)(C)C)cc2)c2ccccc2c1=O,2.1,/,.,.,.,/,.
COc1cc(/C=C2\SC(=S)N(NC(=O)c3ccc(O)c(OC)c3)C2=O)ccc1O,.,/,.,.,46,/,.
COC(=O)c1cc(OC)c(OC)cc1NC(=O)CSc1nnc(-c2cccnc2)n1C,2.15,.,.,.,.,.,.
COc1ccc(C(=O)NC(=S)NNC(=O)c2ccccc2O)cc1,2.3,/,.,.,.,/,.
Cc1cc(NC(=O)c2ccc(N3C(=O)C4C5C=CC(C5)C4C3=O)cc2)no1 (configuration not stated),3,.,.,.,.,.,-161
COc1cc(/C=C/C(=O)O)cc(S(=O)(=O)Nc2ccccc2C(=O)NCc2ccco2)c1OC,.,/,.,.,.,/,/
O=C(NCCCN1CCOCC1)c1ccc2c(c1)N(Cc1ccc(Cl)cc1)C(=O)c1ccccc1S2=O (configuration not stated),.,/,.,.,36.9,/,-47.5
Cc1cccc(Cc2nnc(CCC(=O)N(C)C3CCOC3)o2)c1 (configuration not stated),.,.,.,.,.,.,/
COc1cc(/C=C2\SC(=S)N(NC(=O)c3cccc(O)c3)C2=O)ccc1O,.,/,.,.,.,/,/
NC(=O)CC(NC(=O)c1ccccc1)c1ccc(NCc2ccccc2)c([N+](=O)[O-])c1 (configuration not stated),.,/,.,.,.,/,/
CC(C)(C)c1ccc(COC(=O)Nc2ccc(F)cc2)cc1,.,.,.,.,.,.,/
Cc1ccc(-n2ncc3c(NNC(=O)Cc4ccccc4)ncnc32)cc1,2.21,.,.,.,.,.,.
N#CCC(=O)NNC(=S)NC(=O)C(c1ccccc1)c1ccccc1,.,.,.,.,.,.,/
COC(=O)c1cc(C#N)c(Oc2ccccc2OC)nc1C,.,.,.,.,36.2,.,.
Cc1ccc(S(=O)(=O)N2CCC(C(=O)Nc3ccc(S(=O)(=O)N4CCCC4)cc3)CC2)cc1,.,/,.,.,.,/,/
COc1ccc(NC(=O)CCN2CCN(S(=O)(=O)c3cc(Cl)ccc3OC)CC2)cc1,.,.,.,.,36.2,.,.
O=C(COc1ccccc1)NCC(=O)N/N=C/c1ccc(O)cc1O,2.1,/,.,.,.,/,.
O=C(CCCCC(=O)NNC(=O)COc1ccccc1)NNC(=O)COc1ccccc1,2.51,/,.,.,.,/,-88.4
COc1cc(/C=C2/CCC/C(=C\c3cc(O)c(OC)c(Cl)c3)C2=O)cc(Cl)c1O,.,.,.,.,40,/,.
O=C(O)c1ccccc1NS(=O)(=O)c1cccc(-n2sc3ccccc3c2=O)c1,.,/,.,.,.,/,/
CC(=O)N1CCN(c2ccc(NCc3ccc(-c4ccc(Br)cc4)o3)cc2)CC1,.,/,.,.,.,/,/
O=C(NC(=S)NNC(=O)c1ccc(Cl)cc1Cl)c1cccnc1,.,.,.,.,.,.,/
CN(N=Nc1ccc([N+](=O)[O-])cc1)c1ccccc1,.,.,.,.,.,.,/
O=C1/C(=C\c2ccc(O)cc2)SC(=S)N1c1cccnc1,.,.,.,.,.,.,/
CCCOC(=O)c1ccc(Oc2c(-c3ccc(O)cc3O)n[nH]c2C)cc1,2.3,.,.,.,.,.,.
CCCCCCc1nc(C(N)=O)c2[nH]c(=O)n(-c3ccc(OCC)cc3)c2n1,2.31,/,.,.,.,/,.
CCOc1cccc(OCCOCCOc2ccccc2C(C)=O)c1,2.2,.,.,.,.,.,-219
